# Source: PubChem BioAssay
# M5 antag = CHRM5 antagonism in calcium assay. inhibition, % at 3 µM. actives 0.59% (n = 360,000). CHO-hM5 cells, Fluo-8 calcium fluorescence, ACh EC80. AID 624040;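 active means inhibition above a per-plate cutoff, the mean of that plate's test compounds plus 3 SD, cut at about 27% in these data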
# Target sequence (P08912 whole entry, looked up): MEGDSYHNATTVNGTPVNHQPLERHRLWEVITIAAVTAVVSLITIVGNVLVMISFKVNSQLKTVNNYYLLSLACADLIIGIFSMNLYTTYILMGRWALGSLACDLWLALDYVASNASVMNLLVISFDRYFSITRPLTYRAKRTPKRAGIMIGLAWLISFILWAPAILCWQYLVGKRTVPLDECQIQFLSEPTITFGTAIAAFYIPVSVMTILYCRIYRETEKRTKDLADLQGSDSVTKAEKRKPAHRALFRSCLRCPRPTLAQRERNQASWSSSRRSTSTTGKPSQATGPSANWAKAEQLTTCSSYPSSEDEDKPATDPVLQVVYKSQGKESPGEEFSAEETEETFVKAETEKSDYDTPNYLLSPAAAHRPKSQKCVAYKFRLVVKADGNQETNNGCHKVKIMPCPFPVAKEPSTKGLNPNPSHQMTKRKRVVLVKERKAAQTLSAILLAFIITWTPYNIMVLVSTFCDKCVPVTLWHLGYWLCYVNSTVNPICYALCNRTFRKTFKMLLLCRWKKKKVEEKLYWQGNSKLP
# M4 antag = blocks acetylcholine activation of human M4 receptor; P08173; CHO-hM4 cells, ACh EC80, Fluo-8 calcium fluorescence; inhibition, % at 3 µM; actives 0.73% (n = 360,000);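 active means inhibition above its plate's cutoff, the mean inhibition of sample wells plus 3 SD, cut at about 27% in these data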
# M5 ag = agonists of human muscarinic M5 receptor (CHRM5); activation, % at 3 µM; CHO-K1 hM5 cells, Fluo-8 calcium fluorescence; 0% DMSO wells, 100% maximal acetylcholine response; actives 0.19% (n = 360,000); P08912;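 active means activation above the run's mean over test compounds plus 3 SD, cut at about 23% in these data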;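 further: signal is peak over basal fluorescence ratio across the kinetic read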
# M4 PAM = positive allosteric modulators of human muscarinic M4 receptor | activation, % at 3 µM | CHO-K1 hM4/Gqi5, Fluo-8 calcium fluorescence, ACh EC20; 0% = ACh EC20, 100% = maximal ACh | actives 0.4% (n = 360,000);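 active means activation above its plate's cutoff, the mean activation of sample wells plus 3 SD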
# M5 PAM = potentiates acetylcholine response at human M5 receptor. actives 0.3% (n = 360,000). activation, % at 3 µM. CHO-K1 hM5, Fluo-8 calcium, ACh EC20 PAM; 0% = ACh EC20, 100% = ACh EC100;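 active means activation above the run cutoff, the mean activation of all test compounds plus 3 SD, cut at about 18% in these data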
#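 System: CHO-K1 hM5 cells. Reagent: acetylcholine, EC20 level. Compound dosing: single dose, 3 µM nominal final test concentration. Timing: Post-acetylcholine fluorescence recording 140 s. Detection: Fluo-8 calcium fluorescence. Read-out: % activation, ACh-normalized. Benchmarks: ACh EC20 and EC100 wells. Repeats: singlicate, one well per test compound.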
# M4 ag = CHRM4 agonism in calcium assay. activation, % at 3 µM. actives 0.14% (n = 360,000). CHO-K1 hM4/Gqi5, Fluo-8 calcium fluorescence; vehicle 0%, full acetylcholine response 100%;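 active means activation above the run mean over all test wells plus 3 SD, cut at about 32% in these data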;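 further: peak over basal fluorescence ratio per well then scaled between controls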
# Numbers stand for hits; - = inactive. Shown are actives, neighbours in structure and some others; about 1.8% of the full set was active somewhere.
SMILES,M5 antag,M4 antag,M5 ag,M4 PAM,M5 PAM,M4 ag
O=C(CN1C(=O)c2ccccc2C1=O)NCC(=O)Nc1ccccc1,-,-,-,-,-,-
CCNC(=O)C1(C)CCCN(CCOc2ccc(Cl)cc2)C1 (stereo unspecified),-,-,-,-,-,-
CC(C)CN(C(=O)COC(=O)C12CC3CC(CC(Cl)(C3)C1)C2)c1c(N)n(Cc2ccccc2)c(=O)[nH]c1=O,-,-,-,-,-,-
Cc1c(C(=O)NC(c2ccccn2)C(F)(F)F)oc2c(F)cccc12 (stereo unspecified),-,-,-,-,-,-
CC(C)(C)N1C(=O)c2ccccc2NC(=O)N1Cc1ccc(Br)cc1,-,-,-,-,-,-
CCn1cc(C(=O)NCCCN2CC(C)CC(C)C2)c(=O)c2cc(S(=O)(=O)N(C)C3CCCCC3)ccc21 (stereo unspecified),-,33,-,-,-,-
Cc1nc2nc(SCC(=O)NCCCN3CCCCC3)nn2c(C)c1Cc1ccccc1,-,-,-,-,-,-
CC1(C(=O)Nc2ccc3c(c2)OCO3)CCN1C(=O)Cc1ccc(-c2ccccc2)cc1 (stereo unspecified),31,27,-,-,-,-
O=C(CN1CCOCC1)NCCc1ccccc1,-,-,-,24,-,-
Cn1c(=O)n(Cc2ccccc2Cl)c2ccccc21,43.1,-,-,-,-,-
Cc1ccc(S(=O)(=O)N2CC3(O)CN(C(=O)OC(C)C)N(C(=O)OC(C)C)CC3(OC(=O)NCC3CCCCC3)C2)cc1 (stereo unspecified),-,-,-,-,-,-
CC(=O)c1ccc(S(=O)(=O)Nc2ccc(C(=O)NCC(c3cccs3)N3CCOCC3)cc2)cc1 (stereo unspecified),-,-,-,-,-,-
c1ccc(CCNCc2ccco2)nc1,-,-,-,-,-,-
Cc1ccc(OS(=O)(=O)c2c(C)nn(C)c2Cl)c(C)c1,31,43,-,-,-,-
Cn1c(=O)c(C(=O)COc2ccc(C#N)cc2)c(N)n(Cc2ccccc2)c1=O,-,-,38.0,-,-,-
CN(C)c1ccc(/C=C/c2cccc[n+]2[O-])cc1,-,-,-,-,-,-
CN1CCN(C2=Nc3ccccc3Oc3ccc(Cl)cc32)CC1,71.8,37.4,-,-,-,-
CC(C)c1cc(C(=O)Nc2cc(Br)ccc2O)no1,33.9,-,-,-,-,-
O=C1OC(c2ccccc2)(N(Nc2ccccc2)c2ccccc2)c2ccccc21 (stereo unspecified),-,-,-,-,-,-
OCCCNc1ncnc2c1[nH]c1ccccc12,-,-,-,-,-,-
COCc1c(C(=O)OCC(=O)N2c3ccccc3NC(=O)C2(C)C)oc2ccccc12,-,27,-,-,-,-
COc1ccc(NC(=O)COc2cccc3c2OC(C)(C)C3)c(OC)c1,-,-,-,-,-,-
CC(=O)Nc1nonc1NC(=O)COc1ccccc1,-,-,-,-,-,-
COc1ccc(C(N)c2csc(Nc3cc(Oc4ccccc4)ncn3)n2)cc1 (stereo unspecified),30,41,-,-,-,-
Cc1cnc(NC(=O)CSc2ncc(-c3ccccc3)n2Cc2ccco2)s1,-,-,26,-,-,-
SMILES,M5 antag,M4 antag,M5 ag,M4 PAM,M5 PAM,M4 ag
Cc1c(CCOC(=O)c2ccccc2)sc[n+]1CC(=O)c1ccc(Br)cc1,28.0,28.1,-,-,-,-
CO/N=C/C(C#N)=C/c1ccc(OC)c(OC)c1,-,-,-,20,-,-
CCCC(=O)Nc1cccc(-c2nc3ccccc3c(=O)o2)c1,-,-,-,25,-,-
CCOC(=O)N1CCN(c2ncc(C(F)(F)F)cc2Cl)CC1,-,-,-,23.1,-,-
CSc1ccc(Cn2nnc(C(=O)NCc3ccccc3)c2N)cc1,-,-,42,-,-,61
CCOC(=O)c1c(S(=O)(=O)NCC(=O)Nc2ccc(F)cc2F)c(C)n(C)c1C,-,-,-,17.9,-,-
O=C(CCC1CCCC1)Nc1cc(C(F)(F)F)ccc1N1CCOCC1,-,-,-,-,-,-
COC(=O)c1ccc(/C=N/NC(=O)C(=O)NCC2CCCO2)cc1 (stereo unspecified),-,-,-,-,-,-
C=CCC[C@@H](Cc1ccc(F)cc1)C(=O)OC[C@H]1CCCN1C(=O)[C@@H](CC=C)CC(=O)N[C@H](CO)Cc1ccccc1,-,31.1,-,-,-,-
CCOC(=O)c1sc(NC(=O)CSc2n[nH]c(-c3ccccc3)n2)c(C#N)c1C,34,-,-,-,-,-
CCN(CC)C(=O)[C@H]1C[C@H](CC(=O)NC(C)(C)C)C(=O)N2CCc3c([nH]c4cc(CCC(=O)N(C)C)ccc34)[C@]12C,-,-,-,-,-,-
O=C(Nc1ccccc1)Nc1cccc(C(F)(F)F)c1,40,-,-,-,-,-
O=C(CSc1nnc(CNC(=O)c2ccco2)o1)Nc1cccc(F)c1,-,-,-,-,-,-
CCOC(=O)C1CCC(CNCc2ccccc2C)CC1 (stereo unspecified),-,34,-,-,-,-
O=C(COc1ccc(F)cc1F)NNC(=O)Nc1cccc([N+](=O)[O-])c1,-,-,-,-,-,-
COCCNC(=O)CN(C(=O)c1ccc(N2CCCC2)nc1)c1ccc(F)c(Cl)c1,-,-,-,-,22,-
COc1ccc(S(=O)(=O)Nc2ncccn2)cc1,-,-,-,-,-,-
Cc1ccc(Cl)cc1N(CC(=O)NC(C)c1ccccc1)S(C)(=O)=O (stereo unspecified),-,-,-,-,-,-
NC(=O)COC(=O)c1ccc(S(=O)(=O)NCc2ccco2)cc1,-,-,-,20,-,-
CCOC(=O)C1CCCN(c2nc3c(C)cccn3c(=O)c2/C=C(\C#N)C(=O)NCc2ccco2)C1 (stereo unspecified),-,-,31,-,-,-
O=c1cccc2n1Cc1cc3ccccc3nc1-2,-,-,-,26,-,-
